Measured values published in ChEMBL document CHEMBL4689842, “EUbOPEN Chemogenomics Library wave 1” (2021).

What was measured:
Assay type in all cases: toxicity, cell-based
Fibroblast [1] = assay: Incucyte cell viability with human fibroblast; settings: 10 µM, compound concentration 10 uM; further: filed as whole numbers so only -1 and 0 and 1 occur
HEK-293T [2] = assay: Incucyte cell viability with HEK293T; settings: human, 10 µM, compound concentration 10 uM; further: filed as whole numbers so only -1 and 0 and 1 occur
U2OS [3] = assay: Incucyte cell viability with U2OS; settings: human, 10 µM, compound concentration 10 uM; further: filed as whole numbers so only -1 and 0 and 1 occur
Fibroblast [4] = assay: Multiplex assay against human fibroblast
Procedure, shortened: (§1)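 Compound was added to live cells that had been stained at seeding with Hoechst33342, BioTracker Green Microtubule Cytoskeleton Dye, MitoTracker Red and Annexin V Alexa Fluor 680, and imaging followed on a CQ1 microscope at 37°C and 5% CO2. CellPathfinder machine-learning gating divided cells into Hoechst high-intensity objects or normal cells, normal cells into healthy, pyknosed or fragmented nuclei, and pyknosed cells into mitotic or apoptotic. Tubulin, mitochondrial-mass and membrane-permeability phenotypes are per cents of healthy-nucleus cells.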

U2OS [5] = assay: Multiplex assay against U2OS; settings: human; procedure, shortened: as §1
HEK-293T [6] = assay: Multiplex assay against HEK293T; settings: human; procedure, shortened: as §1
[7] = 0 h, replicate number 1, timepoint 0 hours
[8] = 6 h, replicate number 1, timepoint 6 hours
[9] = 12 h, replicate number 1, timepoint 12 hours
[10] = 18 h, replicate number 1, timepoint 18 hours
[11] = 24 h, replicate number 1, timepoint 24 hours
[12] = 24 h, replicate number 2, timepoint 24 hours
[13] = 6 h, replicate number 2, timepoint 6 hours
[14] = 12 h, replicate number 2, timepoint 12 hours
[15] = 18 h, replicate number 2, timepoint 18 hours
[16] = 12 h, 1 µM, compound concentration 1 uM, replicate 1
[17] = 12 h, 1 µM, compound concentration 1 uM, replicate 2
[18] = 12 h, 10 µM, compound concentration 10 uM, replicate 1
[19] = 12 h, 10 µM, compound concentration 10 uM, replicate 2
[20] = 24 h, 1 µM, compound concentration 1 uM, replicate 1
[21] = 24 h, 1 µM, compound concentration 1 uM, replicate 2
[22] = 24 h, 10 µM, compound concentration 10 uM, replicate 1
[23] = 24 h, 10 µM, compound concentration 10 uM, replicate 2
[24] = 48 h, 1 µM, compound concentration 1 uM, replicate 1
[25] = 48 h, 1 µM, compound concentration 1 uM, replicate 2
[26] = 48 h, 10 µM, compound concentration 10 uM, replicate 1
[27] = 48 h, 10 µM, compound concentration 10 uM, replicate 2

## C[C@@H](N)Cc1c[nH]cn1.Cl.Cl
Fibroblast [1]; [7]
  Growth Rate: 1
Fibroblast [1]; 0 h, replicate number 2, timepoint 0 hours
  Growth Rate: 0
Fibroblast [1]; [8]
  Growth Rate: 0
Fibroblast [1]; [9]
  Growth Rate: 0
Fibroblast [1]; [10]
  Growth Rate: 0
Fibroblast [1]; [11]
  Growth Rate: 0
Fibroblast [1]; [12]
  Growth Rate: 1
HEK-293T [2]; [7]
  Growth Rate: 0
HEK-293T [2]; [8]
  Growth Rate: 1
HEK-293T [2]; [13]
  Growth Rate: 0
HEK-293T [2]; [9]
  Growth Rate: 1
HEK-293T [2]; [14]
  Growth Rate: 0
HEK-293T [2]; [10]
  Growth Rate: 1
HEK-293T [2]; [15]
  Growth Rate: 0
HEK-293T [2]; [11]
  Growth Rate: 1
HEK-293T [2]; [12]
  Growth Rate: 0
U2OS [3]; [7]
  Growth Rate: 1
U2OS [3]; [8]
  Growth Rate: 0
U2OS [3]; [9]
  Growth Rate: 0
U2OS [3]; [14]
  Growth Rate: 1
U2OS [3]; [10]
  Growth Rate: 0
U2OS [3]; [15]
  Growth Rate: 1
U2OS [3]; [11]
  Growth Rate: 0
U2OS [3]; [12]
  Growth Rate: 1

## CCC(=O)NC1Cc2ccccc2C(c2ccccc2)C1 (stereo not given)
Fibroblast [1]; [7]
  Growth Rate: 0
Fibroblast [1]; [8]
  Growth Rate: 0
Fibroblast [1]; [9]
  Growth Rate: 0
Fibroblast [1]; [10]
  Growth Rate: 0
Fibroblast [1]; [11]
  Growth Rate: 0
HEK-293T [2]; [7]
  Growth Rate: 0
HEK-293T [2]; [8]
  Growth Rate: 1
HEK-293T [2]; [13]
  Growth Rate: 0
HEK-293T [2]; [9]
  Growth Rate: 0
HEK-293T [2]; [10]
  Growth Rate: 0
HEK-293T [2]; [11]
  Growth Rate: 0
U2OS [3]; [7]
  Growth Rate: 0
U2OS [3]; [13]
  Growth Rate: 0
U2OS [3]; [9]
  Growth Rate: 1
U2OS [3]; [10]
  Growth Rate: 1
U2OS [3]; [15]
  Growth Rate: 0
U2OS [3]; [11]
  Growth Rate: 0

## CC(C)C[C@H](NC(=O)[C@H](Cc1ccccc1)NC(=O)CNC(=O)CNC(=O)[C@@H](N)Cc1ccc(O)cc1)C(=O)O [ENKEPHALIN]
Fibroblast [4]; [16]
  Population Apoptotic (%): 68%
  Population Healthy Nuclei (%): 53%
  Population Membrane Permeable-Phenotype (%): 26%
  Population Mitotic Cells (%): 31%
  Population Pyknosed Nuclei (%): 20%
  Population Tubulin-Different-Phenotype (%): 57%
  Total Cell Count: 95
Fibroblast [4]; [17]
  Population Healthy Nuclei (%): 82%
  Population Pyknosed Nuclei (%): 5%
  Population Tubulin-Different-Phenotype (%): 34%
  Total Cell Count: 70
Fibroblast [4]; [18]
  Population Apoptotic (%): 76%
  Population Healthy Nuclei (%): 39%
  Population Membrane Permeable-Phenotype (%): 27%
  Population Mitotic Cells (%): 23%
  Population Pyknosed Nuclei (%): 32%
  Total Cell Count: 130
Fibroblast [4]; [19]
  Population Healthy Nuclei (%): 86%
  Population Tubulin-Different-Phenotype (%): 11%
  Total Cell Count: 62
Fibroblast [4]; [20]
  Population Healthy Nuclei (%): 47%
  Population Membrane Permeable-Phenotype (%): 23%
  Population Pyknosed Nuclei (%): 26%
  Population Tubulin-Different-Phenotype (%): 34%
  Total Cell Count: 111
Fibroblast [4]; [21]
  Population Healthy Nuclei (%): 84%
  Population Pyknosed Nuclei (%): 5%
  Population Tubulin-Different-Phenotype (%): 31%
  Total Cell Count: 68
Fibroblast [4]; [22]
  Population Apoptotic (%): 60%
  Population Healthy Nuclei (%): 52%
  Population Membrane Permeable-Phenotype (%): 35%
  Population Mitotic Cells (%): 40%
  Population Pyknosed Nuclei (%): 22%
  Total Cell Count: 129
Fibroblast [4]; [23]
  Population Healthy Nuclei (%): 86%
  Population Pyknosed Nuclei (%): 7%
  Population Tubulin-Different-Phenotype (%): 15%
  Total Cell Count: 86
Fibroblast [4]; [24]
  Population Apoptotic (%): 63%
  Population Healthy Nuclei (%): 45%
  Population Membrane Permeable-Phenotype (%): 15%
  Population Pyknosed Nuclei (%): 22%
  Total Cell Count: 96
Fibroblast [4]; [25]
  Population Apoptotic (%): 100%
  Population Healthy Nuclei (%): 73%
  Population Membrane Permeable-Phenotype (%): 22%
  Population Mitotic Cells (%): 0%
  Population Pyknosed Nuclei (%): 1%
  Total Cell Count: 81
Fibroblast [4]; [26]
  Population Apoptotic (%): 35%
  Population Healthy Nuclei (%): 59%
  Population Membrane Permeable-Phenotype (%): 26%
  Population Mitotic Cells (%): 64%
  Population Pyknosed Nuclei (%): 12%
  Population Tubulin-Different-Phenotype (%): 31%
  Total Cell Count: 130
Fibroblast [4]; [27]
  Population Healthy Nuclei (%): 76%
  Population Membrane Permeable-Phenotype (%): 18%
  Population Mitotic Cells (%): 0%
  Population Pyknosed Nuclei (%): 0%
  Population Tubulin-Different-Phenotype (%): 24%
  Total Cell Count: 118
U2OS [5]; [16]
  Population Healthy Nuclei (%): 77%
  Population Pyknosed Nuclei (%): 10%
  Population Tubulin-Different-Phenotype (%): 9%
  Total Cell Count: 216
U2OS [5]; [17]
  Population Healthy Nuclei (%): 82%
  Population Pyknosed Nuclei (%): 5%
  Population Tubulin-Different-Phenotype (%): 34%
  Total Cell Count: 70
U2OS [5]; [18]
  Population Healthy Nuclei (%): 78%
  Population Pyknosed Nuclei (%): 11%
  Population Tubulin-Different-Phenotype (%): 9%
  Total Cell Count: 148
U2OS [5]; [19]
  Population Healthy Nuclei (%): 86%
  Population Tubulin-Different-Phenotype (%): 11%
  Total Cell Count: 62
U2OS [5]; [20]
  Population Healthy Nuclei (%): 82%
  Population Pyknosed Nuclei (%): 9%
  Population Tubulin-Different-Phenotype (%): 9%
  Total Cell Count: 218
U2OS [5]; [21]
  Population Healthy Nuclei (%): 84%
  Population Pyknosed Nuclei (%): 5%
  Population Tubulin-Different-Phenotype (%): 31%
  Total Cell Count: 68
U2OS [5]; [22]
  Population Healthy Nuclei (%): 80%
  Population Pyknosed Nuclei (%): 10%
  Total Cell Count: 174
U2OS [5]; [23]
  Population Healthy Nuclei (%): 86%
  Population Pyknosed Nuclei (%): 7%
  Population Tubulin-Different-Phenotype (%): 15%
  Total Cell Count: 86
U2OS [5]; [24]
  Population Healthy Nuclei (%): 87%
  Population Pyknosed Nuclei (%): 7%
  Total Cell Count: 229
U2OS [5]; [25]
  Population Healthy Nuclei (%): 92%
  Population Tubulin-Different-Phenotype (%): 31%
  Total Cell Count: 80
U2OS [5]; [26]
  Population Healthy Nuclei (%): 84%
  Population Pyknosed Nuclei (%): 8%
  Population Tubulin-Different-Phenotype (%): 5%
  Total Cell Count: 251
U2OS [5]; [27]
  Population Healthy Nuclei (%): 85%
  Population Pyknosed Nuclei (%): 6%
  Population Tubulin-Different-Phenotype (%): 15%
  Total Cell Count: 131
HEK-293T [6]; [16]
  Population Apoptotic (%): 45%
  Population Healthy Nuclei (%): 23%
  Population Mitochondria Different-Phenotype (%): 76%
  Population Mitotic Cells (%): 54%
  Population Pyknosed Nuclei (%): 60%
  Total Cell Count: 175
HEK-293T [6]; [17]
  Population Apoptotic (%): 9%
  Population Healthy Nuclei (%): 50%
  Population Mitotic Cells (%): 90%
  Population Pyknosed Nuclei (%): 43%
  Total Cell Count: 229
HEK-293T [6]; [18]
  Population Apoptotic (%): 40%
  Population Healthy Nuclei (%): 32%
  Population Mitochondria Different-Phenotype (%): 84%
  Population Mitotic Cells (%): 60%
  Population Pyknosed Nuclei (%): 57%
  Total Cell Count: 230
HEK-293T [6]; [19]
  Population Apoptotic (%): 9%
  Population Healthy Nuclei (%): 45%
  Population Mitotic Cells (%): 90%
  Population Pyknosed Nuclei (%): 50%
  Total Cell Count: 271
HEK-293T [6]; [20]
  Population Healthy Nuclei (%): 21%
  Population Mitochondria Different-Phenotype (%): 41%
  Population Normal (%): 80%
  Population Pyknosed Nuclei (%): 60%
  Total Cell Count: 175
HEK-293T [6]; [21]
  Population Apoptotic (%): 10%
  Population Healthy Nuclei (%): 66%
  Population Mitotic Cells (%): 89%
  Population Pyknosed Nuclei (%): 28%
  Total Cell Count: 294
HEK-293T [6]; [22]
  Population Healthy Nuclei (%): 45%
  Population Hoechst High Intensity Objects (%): 14%
  Population Mitotic Cells (%): 51%
  Population Normal (%): 85%
  Population Pyknosed Nuclei (%): 45%
  Total Cell Count: 250
HEK-293T [6]; [23]
  Population Apoptotic (%): 7%
  Population Healthy Nuclei (%): 71%
  Population Mitotic Cells (%): 92%
  Population Pyknosed Nuclei (%): 23%
  Total Cell Count: 374
HEK-293T [6]; [24]
  Population Healthy Nuclei (%): 32%
  Population Hoechst High Intensity Objects (%): 25%
  Population Mitochondria Different-Phenotype (%): 26%
  Population Mitotic Cells (%): 51%
  Population Normal (%): 74%
  Population Pyknosed Nuclei (%): 46%
  Total Cell Count: 212
HEK-293T [6]; [25]
  Population Apoptotic (%): 9%
  Population Healthy Nuclei (%): 82%
  Population Mitotic Cells (%): 90%
  Population Pyknosed Nuclei (%): 11%
  Total Cell Count: 546
HEK-293T [6]; [26]
  Population Apoptotic (%): 40%
  Population Healthy Nuclei (%): 62%
  Population Mitochondria Different-Phenotype (%): 22%
  Population Mitotic Cells (%): 60%
  Population Pyknosed Nuclei (%): 27%
  Total Cell Count: 327
HEK-293T [6]; [27]
  Population Apoptotic (%): 18%
  Population Healthy Nuclei (%): 85%
  Population Mitochondria Different-Phenotype (%): 4%
  Population Mitotic Cells (%): 82%
  Population Pyknosed Nuclei (%): 8%
  Total Cell Count: 620
